Measurements: ChEMBL document CHEMBL1157710, “Identification of triazinoindol-benzimidazolones as nanomolar inhibitors of the Mycobacterium tuberculosis enzyme TDP-6-deoxy-d-xylo-4-hexopyranosid-4-ulose 3,5-epimerase (RmlC)” (Bioorg Med Chem, 2010)
Converted amounts (≈) assume the structure as drawn. The source made the active and inactive calls. The calls are words filed in the database; no cut-off is given here.

Key:
[1] = target: T1, dTDP-4-dehydrorhamnose 3,5-epimerase (Mycobacterium tuberculosis (strain CDC 1551 / Oshkosh), UniProt P9WH10); test: Inhibition of Mycobacterium tuberculosis RmlC expressed in Escherichia coli by spectrophotometry
T1 sequence (P9WH10 whole entry): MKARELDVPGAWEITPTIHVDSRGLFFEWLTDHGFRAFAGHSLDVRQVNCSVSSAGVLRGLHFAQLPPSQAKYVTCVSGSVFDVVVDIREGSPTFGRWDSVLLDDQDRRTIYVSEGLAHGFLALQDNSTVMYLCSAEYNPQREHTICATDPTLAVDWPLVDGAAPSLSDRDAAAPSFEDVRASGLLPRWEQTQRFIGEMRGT
In short: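 96-well absorbance assay at 340 nm (NADPH to NADP) in 200 μl of 50 mM MOPS pH 7.4 with 10% glycerol, 0.01% Triton X-100 and 1 mM MgCl2. Final RmlC 70 nM, RmlD 5 nM, TDP-KDX 200 μM, NADPH 25 μM; compound added in 4 μl DMSO. Reactions were started with RmlC and followed 80 min; IC50 came from initial velocities.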

[2] = tested on: Mycobacterium tuberculosis; test: Antimycobacterial activity against Mycobacterium tuberculosis H37Rv by microbroth dilution method; type: functional
[3] = target: T2, dTDP-4-dehydrorhamnose 3,5-epimerase /dTDP-4-dehydrorhamnose reductase (Mycobacterium tuberculosis (strain ATCC 25618 / H37Rv), UniProt P9WH09+P9WH11); test: Inhibition of Mycobacterium tuberculosis RmlC/RmlD expressed in Escherichia coli by spectrophotometry
T2 sequence (P9WH09 whole entry): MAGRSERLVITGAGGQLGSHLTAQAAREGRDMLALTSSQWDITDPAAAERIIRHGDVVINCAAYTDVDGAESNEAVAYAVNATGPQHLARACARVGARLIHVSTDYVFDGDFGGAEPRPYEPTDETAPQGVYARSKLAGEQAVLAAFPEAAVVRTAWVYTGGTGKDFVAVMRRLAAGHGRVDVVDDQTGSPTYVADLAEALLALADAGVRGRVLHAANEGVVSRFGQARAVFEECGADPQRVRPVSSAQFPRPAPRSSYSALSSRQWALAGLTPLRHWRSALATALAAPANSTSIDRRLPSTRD
T2 sequence (P9WH11 whole entry): T1 sequence (P9WH10 whole entry)
In short: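 Final RmlC 2.63 × 10−4 μg/μl, RmlD 6.53 × 10−4 μg/μl, NADPH 25 μM, TDP-KDX 200 μM. A 16-point 2-fold series (55 μM to 1.7 nM) was read as the 90-min drop in 340/460 nm fluorescence at 25 °C, in triplicate. IC50 came from a 4-parameter logistic fit.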

[4] = target: T3, dTDP-4-dehydrorhamnose 3,5-epimerase (Mycobacterium tuberculosis (strain CDC 1551 / Oshkosh)) (UniProt P9WH10); test: Inhibition of Mycobacterium tuberculosis RmlC expressed in Escherichia coli at 0.25 uM by spectrophotometry
T3 sequence (whole entry): T1 sequence (P9WH10 whole entry)

[5] = target: T3, dTDP-4-dehydrorhamnose 3,5-epimerase (Mycobacterium tuberculosis (strain CDC 1551 / Oshkosh)); test: Inhibition of Mycobacterium tuberculosis RmlC expressed in Escherichia coli at 0.5 uM by spectrophotometry
[6] = target: T3, dTDP-4-dehydrorhamnose 3,5-epimerase (Mycobacterium tuberculosis (strain CDC 1551 / Oshkosh)); test: Inhibition of Mycobacterium tuberculosis RmlC expressed in Escherichia coli at 5 uM by spectrophotometry
[7] = target: T3, dTDP-4-dehydrorhamnose 3,5-epimerase (Mycobacterium tuberculosis (strain CDC 1551 / Oshkosh)); test: Competitive inhibition of Mycobacterium tuberculosis RmlC expressed in Escherichia coli assessed as increase in Km of TDP-KDX
In short: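 Competitive-mode test: TDP-KDX varied 0–100 μM with inhibitor at 0, 0.1, 0.15 and 0.2 μM. Km and Vmax were fitted by non-linear regression. Km(obs) was plotted against inhibitor concentration, and Ki was taken from the slope (Km/Ki, Km as y-intercept).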

[8] = target: T3, dTDP-4-dehydrorhamnose 3,5-epimerase (Mycobacterium tuberculosis (strain CDC 1551 / Oshkosh)); test: Reversible inhibition of Mycobacterium tuberculosis RmlC expressed in Escherichia coli by time-dependence study
In short: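 RmlD, TDP-KDX and NADPH were added, and the NADPH fluorescence decrease was followed over 200 min. Slopes from the later phase were compared with a no-compound control.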

[9] = Cytotoxicity against HAEC after 24 hrs; parameters: species or system Homo sapiens
In short: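 Human aortic endothelial cells were seeded at 1000 cells/well in EGM-2 and held 24 hr at 37 °C. They were then exposed 24 hr at 37 °C to a 16-point 2-fold series (final 100 μM to 3 nM) with a DMSO solvent control. Viability was read by CellTiter-Glo luminescence after 10 min, in triplicate.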

Row | SMILES | IC50 [1] [nM] | MIC [2] [µg/mL] | other results
1 | C=CCn1c2ccccc2c2nnc(SCCCn3c(=O)[nH]c4ccccc43)nc21 | 120 | 13 (≈ 31.2 µM) | Ki [1]: 62 nM
2 | Cn1c2ccccc2c2nnc(SCCCn3c(=O)[nH]c4ccccc43)nc21 | 500 | 9 (≈ 23 µM) | 
3 | CCn1c2ccccc2c2nnc(S(=O)(=O)CCCn3c(=O)[nH]c4ccccc43)nc21 | 800 |  | 
4 | CCCn1c2ccccc2c2nnc(SCCCn3c(=O)[nH]c4ccccc43)nc21 | 1250 | 9 (≈ 21.5 µM) | 
5 | C=CCn1c2ccccc2c2nnc(S(=O)(=O)CCCn3c(=O)[nH]c4ccccc43)nc21 | 400 |  | 
6 | C=CCn1c2ccc(C)cc2c2nnc(SCCCn3c(=O)[nH]c4ccccc43)nc21 | 20000 | 25 (≈ 58.1 µM) | 
7 | C=CCn1c2ccccc2c2nnc(SCn3c(=O)[nH]c4ccccc43)nc21 | 10300 |  | 
8 | CCn1c2ccccc2c2nnc(SCCCn3c(=O)[nH]c4ccccc43)nc21 | 200 | 19 (≈ 47 µM) | IC50 [3]: 398 nM; inhibition [4]: 52%; inhibition [5]: 72%; inhibition [6]: 83%; Ki [1]: 100 nM; Activity [7]: Active; inhibition [8]: Active; IC50 [9]: 75000 nM
9 | O=c1[nH]c2ccccc2n1CCCSc1nnc2c3ccccc3n(Cc3ccccc3)c2n1 | 2900 | > 50 | 
10 | O=c1[nH]c2ccccc2n1CCCSc1nnc2c(n1)[nH]c1ccccc12 | 3300 |  | 
